Measured values taken from ChEMBL document CHEMBL3853330, “Exploring the N-Terminal Region of C-X-C Motif Chemokine 12 (CXCL12): Identification of Plasma-Stable Cyclic Peptides As Novel, Potent C-X-C Chemokine Receptor Type 4 (CXCR4) Antagonists” (J Med Chem, 2016).
Each block holds one compound with its values, some of them ahead of it. Active and inactive are the calls of the source. No cut-off for these calls is given here. Positions of bridges follow the written chain, without caps; N, C: chain ends. Residues, ends and D or L forms follow the SMILES beside them.

Legend:
[1] = molecular target: T1, C-X-C chemokine receptor type 4 (Homo sapiens, UniProt P61073); experiment: Inhibition of PE-conjugated-12G5 anti-CXCR4 antibody binding to CXCR4 in human CEM-CCRF cells preincubated for 30 mins followed by antibody addition by FACS Canto II cytofluorometric analysis; format: cell-based
T1 sequence (P61073 whole entry): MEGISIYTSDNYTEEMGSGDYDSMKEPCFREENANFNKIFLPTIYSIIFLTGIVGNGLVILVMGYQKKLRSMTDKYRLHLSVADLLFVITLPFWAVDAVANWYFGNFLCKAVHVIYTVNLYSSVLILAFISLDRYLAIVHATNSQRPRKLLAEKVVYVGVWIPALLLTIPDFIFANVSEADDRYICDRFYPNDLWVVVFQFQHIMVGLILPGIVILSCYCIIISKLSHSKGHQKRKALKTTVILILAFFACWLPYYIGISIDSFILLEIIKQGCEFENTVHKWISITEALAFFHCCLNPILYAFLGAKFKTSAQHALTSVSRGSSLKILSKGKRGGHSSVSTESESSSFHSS

[2] = Drug level in human plasma treated with (4R,7S,10S,13S,16R)-16-amino-7,10-dibenzyl-13-(3-guanidinopropyl)-6,9,12,15-tetraoxo-1,2-dithia-5,8,11,14-tetraazacycloheptadecane-4-carboxylic acid after 2 hrs by ESI-RP-HPLC analysis; format: ADME
Outline: (§1)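 Peptide (1 mg/mL in water) was mixed 1:1 with prewarmed (37 °C) human plasma diluted to 50% in water. Aliquots were taken at 0, 30, 60, 120 and 180 min and quenched with 1% TFA in acetonitrile. After centrifugation, supernatants were run on C18 HPLC-ESI-MS with a 10–90% ACN gradient (0.1% TFA) over 20 min. Relative levels came from A230 peak integration.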

[3] = Drug metabolism in human plasma after 30 mins by ESI-RP-HPLC analysis; format: ADME, cell-free; settings: read-out: Drug metabolism
[4] = molecular target: T1, C-X-C chemokine receptor type 4; experiment: Inhibition of 12G5 anti-CXCR4 antibody binding to CXCR4 in human HT29 cells preincubated for 30 mins followed by antibody addition by FACS Canto II cytofluorometric analysis; format: cell-based, HT-29
[5] = molecular target: T1, C-X-C chemokine receptor type 4; experiment: Inhibition of CXCR4 in human CEM cells assessed as suppression of CXCL12-dependent cell migration after 18 hrs in presence of CXCL12 by H/E staining based microscopic analysis; settings: CCRF-CEM
Outline: (§2)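 Transwell migration assay: inserts with 5 μm pores for CEM cells and 8 μm pores for HT29 cells, membranes precoated with human collagen type I/III and fibronectin (20 μg/mL each). 2 × 10^5 cells went in the upper chamber in medium with 1% BSA plus peptide, and 100 ng/mL CXCL12 in the lower chamber, for 18 h. Migrated cells were H&E-stained and counted in 10 fields. Migration index was taken against BSA-only medium.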

[6] = Metabolic stability in human plasma assessed as compound degradation after 60 mins by ESI-RP-HPLC analysis; format: ADME, cell-free; settings: read-out: Drug degradation; outline: as §1
[7] = Drug metabolism in human plasma assessed as cyclic pentapeptide cyclo[Cys-Arg-Phe-Phe-Cys] metabolite formation after 120 mins by ESI-RP-HPLC analysis; format: ADME, cell-free; settings: 2 h; outline: as §1
[8] = molecular target: T1, C-X-C chemokine receptor type 4; experiment: Inhibition of CXCR4 in human serum starved CEM cells assessed as suppression of CXCL12-dependent ERK phosphorylation at 0.001 to 0.1 uM after 2 to 20 mins in presence of CXCL12 by H/E staining based microscopic analysis; format: cell-based; settings: CCRF-CEM, in the assay text read “immunoblotting” for “H/E staining based microscopic analysis”
Outline: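 Serum-starved CEM cells were stimulated with CXCL12 (100 ng/mL) in the presence of peptide. Lysates were made in Hepes pH 7.5/Triton X-100 buffer with protease and phosphatase inhibitors and immunoblotted for p-ERK and ERK2. Induction is the ratio of p-ERK with CXCL12 to p-ERK under serum-free conditions.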

[9] = molecular target: T1, C-X-C chemokine receptor type 4; experiment: Inhibition of GFP-tagged CXCR4 (unknown origin) internalization expressed in human HCT116 cells assessed as reduction in vesicle size at 0.1 uM pre-incubated for 45 mins followed by CXCL12 addition measured after 45 mins by alpha-tubulin/alexa fluor594/DAPI staining based confocal microscopic analysis; format: cell-based; settings: HCT-116
Outline: (§3)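 HCT116 cells were stably transfected with GFP-CXCR4, grown 1 day on coverslips in DMEM/10% FBS, then equilibrated in DMEM with 0.5% BSA. Cells got peptide (0.1 μM) for 45 min at 37 °C, then CXCL12 for 45 min at 37 °C. They were fixed in 4% formaldehyde, permeabilized with 0.1% Triton, and stained for α-tubulin (Alexa Fluor 594) and DAPI. Confocal microscopy assessed membrane fluorescence and intracellular vesicles.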

[10] = molecular target: T1, C-X-C chemokine receptor type 4; experiment: Antagonist activity at CXCR4 in human HT29 cells assessed as suppression of CXCL12 dependent cell migration at 0.0001 to 10 uM in presence of CXCL12 by H/E staining based microscopic analysis; settings: HT-29; outline: as §2
[11] = molecular target: T1, C-X-C chemokine receptor type 4; experiment: Inhibition of GFP-tagged CXCR4 (unknown origin) internalization expressed in human HCT116 cells at 0.1 uM pre-incubated for 45 mins followed by CXCL12 addition measured after 45 mins by alpha-tubulin/alexa fluor594/DAPI staining based confocal microscopic analysis; format: cell-based; settings: HCT-116; outline: as §3
[12] = Metabolic stability in human plasma after 180 mins by ESI-RP-HPLC analysis; format: ADME, cell-free; settings: 3 h; outline: as §1

- IC50 [1]: > 10 µM
SMILES: CC(=O)N[C@@H](CCCNC(=N)N)C(=O)N[C@@H](C)C(=O)N[C@H]1CSSC[C@@H](C(=O)O)NC(=O)[C@H](Cc2ccccc2)NC(=O)[C@@H](Cc2ccccc2)NC(=O)[C@H](CCCNC(=N)N)NC1=O

- IC50 [1]: > 10 µM
SMILES: CC(=O)N[C@@H](CCCNC(=N)N)C(=O)N[C@@H](C)C(=O)N[C@H]1CSSC[C@@H](C(=O)O)NC(=O)[C@@H](Cc2ccccc2)NC(=O)[C@H](Cc2ccccc2)NC(=O)[C@H](CCCNC(=N)N)NC1=O

- IC50 [1]: 5.9 µM
SMILES: CC(=O)N[C@@H](CCCNC(=N)N)C(=O)N[C@@H](C)C(=O)N[C@H]1CSSC[C@H](C(=O)O)NC(=O)[C@H](Cc2ccccc2)NC(=O)[C@H](Cc2ccccc2)NC(=O)[C@H](CCCNC(=N)N)NC1=O

- IC50 [1]: 1.23 µM
SMILES: CC(=O)N[C@@H](CCCNC(=N)N)C(=O)N[C@@H](C)C(=O)N[C@H]1CSSC[C@@H](C(N)=O)NC(=O)[C@H](Cc2ccccc2)NC(=O)[C@H](Cc2ccccc2)NC(=O)[C@H](CCCNC(=N)N)NC1=O (Ac-RACRFFC-NH2; disulfide 3-7)

- IC50 [4]: 0.064 µM
- inhibition [5]: Active
- IC50 [1]: 0.053 µM
- Stability [12]: Stable
- inhibition [8]: Active
- inhibition [9]: Active
- inhibition [10]: Active
- inhibition [11]: Active
SMILES: CC(=O)N[C@@H](CCCNC(=N)N)C(=O)N[C@@H](C)C(=O)N[C@@H]1CSSC[C@@H](C(=O)O)NC(=O)[C@H](Cc2ccccc2)NC(=O)[C@H](Cc2ccccc2)NC(=O)[C@H](CCCNC(=N)N)NC1=O

- IC50 [1]: > 10 µM
SMILES: CC(=O)N[C@@H](CCCNC(=N)N)C(=O)N[C@@H](C)C(=O)N[C@H]1CSSC[C@@H](C(=O)O)NC(=O)[C@H](Cc2ccccc2)NC(=O)[C@H](Cc2ccccc2)NC(=O)[C@@H](CCCNC(=N)N)NC1=O

- IC50 [1]: 0.131 µM
- Stability [12]: Stable
SMILES: CC(=O)N[C@@H](CCCNC(=N)N)C(=O)N[C@@H](C)C(=O)N[C@H]1CSSC[C@@H](C(=O)O)NC(=O)[C@H](Cc2ccccc2)NC(=O)[C@H](Cc2ccccc2)NC(=O)[C@H](CCCNC(=N)N)NC1=O

More lines, now with the values behind:

SMILES: CC(=O)N[C@@H](CCCNC(=N)N)C(=O)N[C@@H](C)C(=O)N[C@@H]1CSSC[C@@H](C(=O)O)NC(=O)[C@H](Cc2ccccc2)NC(=O)[C@H](Cc2ccccc2)NC(=O)[C@H](C)NC1=O
- IC50 [1]: > 10 µM

SMILES: CC(=O)N[C@@H](CCCNC(=N)N)C(=O)N[C@@H](C)C(=O)N[C@@H]1CSSC[C@@H](C(=O)O)NC(=O)[C@H](C)NC(=O)[C@H](Cc2ccccc2)NC(=O)[C@H](CCCNC(=N)N)NC1=O
- IC50 [1]: > 10 µM

SMILES: CC(=O)N[C@H](CCCNC(=N)N)C(=O)N[C@@H](C)C(=O)N[C@H]1CSSC[C@@H](C(=O)O)NC(=O)[C@H](Cc2ccccc2)NC(=O)[C@H](Cc2ccccc2)NC(=O)[C@H](CCCNC(=N)N)NC1=O
- IC50 [1]: > 10 µM

SMILES: CC(=O)N[C@@H](CCCNC(=N)N)C(=O)N[C@H](C)C(=O)N[C@H]1CSSC[C@@H](C(=O)O)NC(=O)[C@H](Cc2ccccc2)NC(=O)[C@H](Cc2ccccc2)NC(=O)[C@H](CCCNC(=N)N)NC1=O
- IC50 [1]: > 10 µM

SMILES: N=C(N)NCCC[C@@H]1NC(=O)[C@@H](N)CSSC[C@@H](C(=O)O)NC(=O)[C@H](Cc2ccccc2)NC(=O)[C@H](Cc2ccccc2)NC1=O (H-CRFFC-OH; disulfide 1-5)
- Drug uptake [2]: Active

SMILES: CC(=O)N[C@@H](CCCNC(=N)N)C(=O)N[C@@H](C)C(=O)N[C@@H]1CSSC[C@@H](C(=O)O)NC(=O)[C@H](Cc2ccccc2)NC(=O)[C@H](C)NC(=O)[C@H](CCCNC(=N)N)NC1=O
- IC50 [1]: > 10 µM

SMILES: C[C@H](NC(=O)[C@@H](N)CCCNC(=N)N)C(=O)N[C@H]1CSSC[C@@H](C(=O)O)NC(=O)[C@H](Cc2ccccc2)NC(=O)[C@H](Cc2ccccc2)NC(=O)[C@H](CCCNC(=N)N)NC1=O (H-RACRFFC-OH; disulfide 3-7)
- metabolised at 0.5 h [3]: 30%
- IC50 [4]: 5.2 µM
- inhibition [5]: Active
- metabolised at 1 h [6]: 50%
- IC50 [1]: 6.2 µM
- Drug metabolism [7]: Metabolite_Detected
- inhibition [8]: Active
- inhibition [9]: Active
- inhibition [10]: Active
- inhibition [11]: Active

SMILES: CC(=O)N[C@@H](C)C(=O)N[C@@H](C)C(=O)N[C@@H]1CSSC[C@@H](C(=O)O)NC(=O)[C@H](Cc2ccccc2)NC(=O)[C@H](Cc2ccccc2)NC(=O)[C@H](CCCNC(=N)N)NC1=O
- IC50 [1]: > 10 µM

SMILES: C[C@H](NC(=O)[C@@H](N)CCCNC(=N)N)C(=O)N[C@H]1CSSC[C@@H](C(N)=O)NC(=O)[C@H](Cc2ccccc2)NC(=O)[C@H](Cc2ccccc2)NC(=O)[C@H](CCCNC(=N)N)NC1=O (H-RACRFFC-NH2; disulfide 3-7)
- IC50 [1]: 5.9 µM
